This is an account of results in ChEMBL document CHEMBL1122046, “Quaternary heterocyclylamino beta-lactams: a generic alternative to the classical acylamino side chain” (1982).

Values after ≈ are worked out from the molar mass of the structure shown.

For one test, the system named is Shigella. Nature of the test: (§1) Minimum inhibitory concentration against aerobic organism Shigella species strain 2880. The conditions noted are these: Shigella; read-out: MIC. In kind it is functional. An outline of the steps: (§2)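 Agar-dilution MIC in µg/mL against aerobic bacterial strains on tryptocase soy agar, with inoculum applied as spots. Most series used 10^5 cfu per spot, and a later series used 10^4 cfu per spot. In some tables, footnoted strains were instead tested on Mueller-Hinton or nutrient agar. β-Lactamase-producing strains are flagged.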

In test [1] the test system is Streptococcus pyogenes. Nature of the test: Minimum inhibitory concentration against aerobic organism Streptococcus pyogenes strain 3124. The class given is functional. An outline of the steps:
as §2

The subject of test [2] is Klebsiella aerogenes. Nature of the test: Minimum inhibitory concentration against aerobic organism Enterobacter aerogenes strain 2906. In kind it is functional. As to conditions: Klebsiella aerogenes; read-out: MIC. An outline of the steps:
as §2

Test [3] deals with Serratia marcescens. Nature of the test: Minimum inhibitory concentration against aerobic organism Serratia marcescens strain 2852. In kind it is functional. As to conditions: Serratia marcescens; read-out: MIC. In a few lines: as §2
Test [4] has as its system Enterobacter cloacae. Nature of the test: Minimum inhibitory concentration against aerobic organism Enterobacter cloacae strain 2646. As to conditions: Enterobacter cloacae; read-out: MIC. The class given is functional. An outline of the steps:
as §2

The subject of test [5] is Morganella morganii. The test is described as follows: Minimum inhibitory concentration against aerobic organism Morganella morganii strain 2833.
Test [6] in a line: Minimum inhibitory concentration against aerobic organism Salmonella schottmuelleri strain 2837. The conditions noted are these: Salmonella; read-out: MIC. The class given is functional. In a few lines:
as §2

The test system of test [7] is Pseudomonas aeruginosa. The test is described as follows: Minimum inhibitory concentration against aerobic organism Pseudomonas aeruginosa strain 2835. In kind it is functional. An outline of the steps: as §2
Test [8] has as its system Enterococcus faecalis. Nature of the test: Minimum inhibitory concentration against aerobic organism Streptococcus faecalis strain 2864. The class given is functional. In a few lines:
as §2

Another test has as its system Proteus vulgaris. The test is described as follows: Minimum inhibitory concentration against aerobic organism Proteus vulgaris strain 2829. The class given is functional. As to conditions: Proteus vulgaris; read-out: MIC. An outline of the steps:
as §2

Another test relates to Proteus mirabilis. Nature of the test: Minimum inhibitory concentration against aerobic organism Proteus mirabilis strain 2830. The class given is functional. The conditions noted are these: Proteus mirabilis; read-out: MIC. An outline of the steps:
as §2

In test [9] the test system is Staphylococcus aureus. The test is described as follows: Minimum inhibitory concentration against aerobic organism Staphylococcus aureus strain 2868. The class given is functional. The conditions noted are these: Staphylococcus aureus; read-out: MIC. An outline of the steps: as §2
Test [10] deals with Klebsiella pneumoniae. The test is described as follows: Minimum inhibitory concentration against aerobic organism Klebsiella pneumoniae strain 2882. The class given is functional. As to conditions: Klebsiella pneumoniae; read-out: MIC. An outline of the steps: as §2
For a further test, the system named is Escherichia coli. Nature of the test: MIC against aerobic organism Escherichia coli strain 2891. The class given is functional. The conditions noted are these: Escherichia coli; read-out: MIC. An outline of the steps:
as §2

The test system of the next test is Shigella sp. Described as §1. The class given is functional. In a few lines: as §2
Test [11] deals with Enterobacter cloacae. The test is described as follows: Minimum inhibitory concentration against aerobic organism Enterobacter cloacae 2646. In kind it is functional. An outline of the steps:
as §2

Test [12] relates to Enterococcus faecalis. Nature of the test: Minimum inhibitory concentration against aerobic organisms Streptococcus faecalis strain 2864. The class given is functional. In a few lines: as §2
Test [13] is described as follows: Minimum inhibitory concentration against aerobic organism Salmonella schottmuelleri 2837. The class given is functional. An outline of the steps: as §2
Test [14] deals with Morganella morganii. Nature of the test: Minimum inhibitory concentration against aerobic organism Morganella morganii strain 2833. In kind it is functional. As to conditions: Morganella morganii; read-out: MIC. In a few lines:
as §2

The subject of test [15] is Klebsiella pneumoniae. Nature of the test: Minimum inhibitory concentration against aerobic organism Klebsiella pneumoniae strain 4005. The class given is functional. In a few lines: as §2
Test [16] relates to Klebsiella aerogenes. The test is described as follows: Minimum inhibitory concentration against aerobic organism Enterobacter aerogenes strain 2828. In kind it is functional. In a few lines:
as §2

Test [17] concerns Staphylococcus aureus. The test is described as follows: Minimum inhibitory concentration against aerobic organism Staphylococcus aureus strain 2865. The class given is functional. In a few lines: as §2
Test [18] deals with Salmonella. Nature of the test: Minimum inhibitory concentration against aerobic organism Salmonella strain 3860.
In test [19] the test system is Enterococcus faecalis. Nature of the test: Minimum inhibitory concentration against aerobic organism Streptococcus faecalis strain 2864.
In test [20] the test system is Salmonella. The test is described as follows: Inhibition zone diameter against aerobic organism Salmonella strain 826.
Test [21] deals with Staphylococcus aureus. The test is described as follows: Inhibition zone diameter against aerobic organism Staphylococcus aureus strain 2314.
Test [22] concerns Pseudomonas aeruginosa. Nature of the test: Inhibition zone diameter against aerobic organism Pseudomonas aeruginosa strain 3350.
The test system of a further test is Klebsiella. The test is described as follows: Inhibition zone diameter against aerobic organism Klebsiella species strain 2921.
Test [23] concerns Morganella morganii. The test is described as follows: Disk zone diameter (25 ug/disk) against aerobic organism Morganella morganii strain 2834.
Test [24] relates to Streptococcus pyogenes. Nature of the test: Inhibition zone diameter against aerobic organism Streptococcus pyogenes strain 2874.
The subject of test [25] is Serratia marcescens. Nature of the test: Inhibition zone diameter against aerobic organism Serratia marcescenes strain 2855.
The mark [26] stands for this setting: Streptococcus pyogenes, read-out: MIC.

Consider `CCOC(=O)C[n+]1ccc(N[C@@H]2C(=O)N3C(C(=O)[O-])=C(CSc4nnnn4C)CS[C@H]23)cc1`, for which the MIC was less than 0.5 µg/mL in the test with Shigella; less than 0.5 µg/mL with Streptococcus pyogenes [1] (setting [26]); 32 µg/mL (≈ 65.1 µM) with Klebsiella aerogenes [2]; greater than 128 µg/mL with Serratia marcescens [3]; 16 µg/mL (≈ 32.5 µM) with Enterobacter cloacae [4]; greater than 128 µg/mL against Morganella morganii [5]. For the same compound, the MIC in [6] was 2 µg/mL (≈ 4.07 µM); against Pseudomonas aeruginosa [7] it was greater than 128 µg/mL; in the test with Enterococcus faecalis [8], greater than 128 µg/mL; in the test on Proteus vulgaris, less than 0.5 µg/mL; with Proteus mirabilis, 128 µg/mL (≈ 260 µM); with Staphylococcus aureus [9], 16 µg/mL (≈ 32.5 µM). Also, the figures for the MIC in the test on Klebsiella pneumoniae [10] and in the test on Escherichia coli were 4 µg/mL (≈ 8.14 µM) and 2 µg/mL (≈ 4.07 µM), respectively.
For `CC1(C)S[C@@H]2[C@H](NC(=O)[C@H](N)c3ccccc3)C(=O)N2[C@H]1C(=O)O` [AMPICILLIN], the MIC was 6.25 µg/mL (≈ 17.9 µM) against Shigella sp.; less than 0.09 µg/mL against Streptococcus pyogenes [1]; greater than 100 µg/mL with Enterobacter cloacae [11]; 1.56 µg/mL (≈ 4.46 µM) in [6]; 25 µg/mL (≈ 71.5 µM) in the test with Staphylococcus aureus [9]; 50 µg/mL (≈ 143 µM) with Klebsiella pneumoniae [10]. Besides, the MIC was 6.25 µg/mL (≈ 17.9 µM) in the test on Enterococcus faecalis [12] and greater than 100 µg/mL in the test with Escherichia coli.
Turning to `CC1(C)S[C@@H]2[C@H](NC(=O)Cc3ccccc3)C(=O)N2[C@H]1C(=O)O` [PENICILLIN G], the MIC is 6.25 µg/mL (≈ 18.7 µM) with Shigella sp.; less than 0.39 µg/mL in the test with Streptococcus pyogenes [1] (setting [26]); greater than 100 µg/mL in the test with Enterobacter cloacae [11]; 3.12 µg/mL (≈ 9.33 µM) in test [13]; 12.5 µg/mL (≈ 37.4 µM) in the test on Staphylococcus aureus [9]; 25 µg/mL (≈ 74.8 µM) with Klebsiella pneumoniae [10]. For the same compound, the MIC against Enterococcus faecalis [12] was 1.56 µg/mL (≈ 4.67 µM); with Escherichia coli, greater than 100 µg/mL.
As for `Cc1nnc(SCC2=C(C(=O)[O-])N3C(=O)[C@@H](Nc4cc[n+](Cc5ccccc5)cc4)[C@H]3SC2)s1`, the MIC is 128 µg/mL (≈ 250 µM) in the test with Morganella morganii [14]; 16 µg/mL (≈ 31.3 µM) with Klebsiella pneumoniae [15]; 0.125 µg/mL (≈ 0.244 µM) in the test on Enterobacter cloacae [4]; greater than 128 µg/mL in the test on Pseudomonas aeruginosa [7]; 64 µg/mL (≈ 125 µM) against Enterococcus faecalis [8]; 0.25 µg/mL (≈ 0.489 µM) in the test with Proteus vulgaris. For the same compound, the MIC was 16 µg/mL (≈ 31.3 µM) in the test with Klebsiella aerogenes [16]; 0.25 µg/mL (≈ 0.489 µM) in the test with Staphylococcus aureus [17]; 128 µg/mL (≈ 250 µM) in the test with Proteus mirabilis; 2 µg/mL (≈ 3.91 µM) in the test with Staphylococcus aureus [9]; 0.125 µg/mL (≈ 0.244 µM) against Salmonella [18]; less than 0.06 µg/mL in the test on Escherichia coli.
With `C[n+]1ccc(NC2C(=O)N3C2SC(C)(C)[C@@H]3C(=O)[O-])cc1` (some centres not stated), the MIC with Shigella was 12.5 µg/mL (≈ 40.7 µM); in the test with Streptococcus pyogenes [1] (setting [26]), 1.56 µg/mL (≈ 5.08 µM); in the test on Enterobacter cloacae [4] it was greater than 100 µg/mL; in test [6], 0.78 µg/mL (≈ 2.54 µM); in the test on Staphylococcus aureus [9] it was greater than 100 µg/mL; in the test on Klebsiella pneumoniae [10], 100 µg/mL (≈ 325 µM). In addition, the MIC in the test with Escherichia coli was 50 µg/mL (≈ 163 µM); with Enterococcus faecalis [19], greater than 100 µg/mL.
As for `CC(O)[C@H]1C(=O)N2C(C(=O)[O-])=C(SCCNc3cc[n+](Cc4ccccc4)cc3)C[C@H]12` (some centres not stated), the zone diameter in the test on Salmonella [20] was found to be 26 mm; with Staphylococcus aureus [21], 36 mm; in the test with Pseudomonas aeruginosa [22], 11.2 mm; in the test on Klebsiella, 24 mm; with Morganella morganii [23], 26.5 mm; with Streptococcus pyogenes [24] it was 35.2 mm. This compound had a zone diameter in the test on Serratia marcescens [25] of 25 mm.
